# Results taken from ChEMBL document CHEMBL1145936, “Rational design of an indolebutanoic acid derivative as a novel aldose reductase inhibitor based on docking and 3D QSAR studies of phenethylamine derivatives” (J Med Chem, 2003).
# pIC50: −log10 of the molar value.
# Molecular target: Aldo-keto reductase family 1 member B1 (Sus scrofa, UniProt P80276)
# Experiment: Inhibition of pig kidney aldose reductase (ALR2)
# Summary of the method: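 Enzyme prepared from pig kidney and assayed in vitro following a previously published method. Inhibition read spectrophotometrically at 340 nm; IC50 values reported. Tolrestat served as positive control.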
row,pIC50,SMILES
1,4.03,O=C(O)CCC(=O)NCCc1ccc(F)cc1
2,3.82,O=C(O)/C=C/C(=O)NCc1ccccc1
3,3.77,COc1ccc(CCNC(=O)CCC(=O)O)cc1
4,3.96,O=C(O)CCCC(=O)NCCc1ccc(Br)cc1
5,3.85,O=C(O)CCC(=O)NCc1ccccc1
6,4.14,O=C(O)/C=C/C(=O)NCCc1ccccc1
7,4.11,O=C(O)CCC(=O)NCCc1ccccc1
8,3.72,O=C(O)CCC(=O)Nc1ccccc1
9,4.03,O=C(O)CCC(=O)NCCc1ccc(Br)cc1
10,3.88,O=C(O)CCCC(=O)NCc1ccccc1
11,4.12,O=C(O)CCCC(=O)NCCc1ccc(F)cc1
12,3.41,O=C(O)CCC(=O)NCCc1ccc(O)cc1
13,4.00,O=C(O)CCC(=O)NCCc1ccc(Cl)cc1
14,3.81,O=C(O)CCCC(=O)NCCc1ccc(Cl)cc1
15,3.98,O=C(O)CCCC(=O)NCCc1ccccc1
16,3.73,COc1ccc(CCNC(=O)CCCC(=O)O)cc1
17,3.36,O=C(O)CCCC(=O)Nc1ccccc1

# The next lines start with the molecule.
row,SMILES,pIC50
1,CC(=O)NCCc1ccc(O)cc1,3.80
2,CCCCCCCCCC(=O)NCCc1ccc(O)cc1,3.96
3,COc1ccc(CCNC(=O)c2ccccc2C(=O)O)cc1,3.75
4,O=C(O)c1ccccc1C(=O)NCc1ccccc1,3.74
5,CCCCCCCCCCCC(=O)NCCc1ccc(O)cc1,3.96
6,O=C(NCCc1ccc(O)cc1)c1ccccc1,3.80
7,O=C(O)/C=C/C(=O)NCCc1ccc(F)cc1,4.12
8,O=C(O)/C=C/C(=O)NCCc1ccc(Br)cc1,4.00
9,O=C(O)c1ccccc1C(=O)NCCc1ccc(Br)cc1,4.09
10,O=C(O)c1ccccc1C(=O)NCCc1ccccc1,4.06
11,O=C(O)/C=C/C(=O)n1ccc2ccccc21,4.43
12,O=C(O)c1ccccc1C(=O)NCCc1ccc(Cl)cc1,3.69
13,O=C(O)c1ccccc1C(=O)NCCc1ccc(O)cc1,3.47
14,COc1cc(C(=O)NCCc2ccc(O)cc2)cc(OC)c1OC,4.00
15,O=C(O)c1ccccc1C(=O)N1CCc2ccccc21,4.02
16,O=C(O)/C=C/C(=O)NCCc1ccc(Cl)cc1,3.95

row,SMILES,pIC50
1,O=C(O)c1ccccc1C(=O)n1ccc2ccccc21,4.52
2,O=C(O)c1ccccc1C(=O)NCCc1ccc(F)cc1,4.06
3,COc1ccc(CCNC(=O)/C=C/C(=O)O)cc1,3.81
4,O=C(O)/C=C/C(=O)NCCc1ccc(O)cc1,4.10
5,O=C(O)/C=C/C(=O)Nc1ccccc1,3.74
6,O=C(O)CCC(=O)n1ccc2c(O)cccc21,5.13
7,O=C(O)/C=C/C(=O)N1CCc2ccccc21,4.40
8,CCCCCCCCCCCCCCCC(=O)NCCc1ccc(O)cc1,3.82
9,O=C(O)CCC(=O)n1ccc2ccccc21,4.62
10,O=C(O)CCC(=O)N1CCc2ccccc21,3.99
11,CCCCC(=O)NCCc1ccc(O)cc1,3.89
12,CCCCCCCC(=O)NCCc1ccc(O)cc1,3.92
13,CCC(C)C(=O)NCCc1ccc(O)cc1 (stereo not drawn),2.74
14,O=C(O)c1ccccc1C(=O)Nc1ccccc1,3.64
15,COc1ccc2c(C(=S)N(C)CC(=O)O)cccc2c1C(F)(F)F [TOLRESTAT],4.80
